Type in all cases: functional, cell-based
Details in all cases: Homo sapiens

One test deals with HL-60. Description: Concentration required to inhibit HL-60 cell growth. In short, it runs like this:
(§1)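 MTT assay after 24 h incubation with compound, top tested concentration 1000 µM. IC50 = concentration giving 50% inhibition of cell growth relative to untreated control. Human lines: myelogenous leukaemia K562, promyelocytic leukaemia HL60, colon adenocarcinoma HT29, breast adenocarcinoma MCF7, normal foetal lung MRC-5.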

In another test the test system is HT-29. In words: Concentration required to inhibit HT-29 cell growth. In short, it runs like this: as §1
For another test, the system named is K562. In words: Concentration required to inhibit K562 cell growth. The procedure, abridged:
as §1

Another test deals with MCF7. In words: Concentration required to inhibit MCF-7 cell growth. In short, it runs like this: as §1
The subject of another test is MRC5. In words: Concentration required to inhibit MRC-5 cell growth. The procedure, abridged: as §1

Turning to `NC(=O)c1csc([C@@H]2O[C@H](CO)[C@@H](O)[C@H]2O)n1` [TIAZOFURIN], the IC50 (in general, the concentration that inhibits the measured activity by half) came out at 9.32 µM in the test on HL-60; 1.01 µM with HT-29; 4.16 µM with K562; 8.49 µM in the test on MCF7; 0.85 µM with MRC5.

With `NC(=O)c1csc([C@@H]2O[C@H](CO)[C@@H](F)[C@H]2O)n1`, the 50% inhibitory concentration (IC50) in the test on HL-60 is 10.5 µM; in the test with HT-29 it was 0.91 µM; with K562, 96.6 µM; in the test on MCF7 it was > 1000 µM; in the test with MRC5, > 1000 µM.

Turning to `CC(=O)N[C@H]1[C@@H](O)[C@H](c2nc(C(N)=O)cs2)O[C@@H]1CO`, the IC50 is 1000 µM in the test on HL-60; 1 µM with HT-29; 0.095 µM with K562; > 1000 µM in the test on MCF7; 89.7 µM in the test with MRC5.

Source of the values: ChEMBL document CHEMBL1136224, “De novo synthesis of two new cytotoxic tiazofurin analogues with modified sugar moieties” (Bioorg Med Chem Lett, 2003).
